The list is not random: actives were taken first. Their share in the collection is about 2.3%.
TRPC6 inhibitor: blocks the mouse TRPC6 cation channel; HEK293-TRPC6, membrane potential dye, ACh-evoked depolarization; active compounds read low; B-score at 10 µM; hit rate 1.1% among 310,000; Q61143;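 active = B-score under library mean minus 3 SD, initial fluorescence not abnormally high, positive integrated signal ratio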;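 also: B-score derived from integrated fluorescence ratio over the kinetic read; more negative B-score means stronger inhibition of depolarization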
TRPC4 act: activators of mouse TRPC4 channel; HEK293 TRPC4beta/mu-opioid, Fluo4 calcium fluorescence; active compounds read high; B-score at 10 µM; hit rate 0.49% among 310,000; AID 2237;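 active = B-score above 5 SD of library B-scores, and initial fluorescence ratio not above library mean plus 5 SD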;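 also: positive B-score marks a calcium rise read as TRPC4 activation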
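Assay system: HEK293 stable line with TRPC4beta plus mu-opioid receptor. Times: dye 45 min RT, read 110 s. Measured by: kinetic Fluo4 calcium fluorescence. Measure: B score of integrated ratio. Controls: assay buffer as low control, maximal DAMGO as high control.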
TRPC4 block: TRPC4 (mouse) channel inhibition; HEK293 TRPC4beta/mu-opioid, DAMGO-evoked Fluo4 calcium flux; active compounds read low; B-score at 10 µM; hit rate 0.39% among 300,000; AID 2247; Q9QUQ5;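 active = B-score over 3 SD under the library average, no early fluorescence shift, positive overall ratio signal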
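Signal: kinetic Fluo4 fluorescence imaging of calcium influx. Material: stable TRPC4beta/mu-opioid receptor HEK293 cells. Probe or stimulus: DAMGO in two steps, submaximal then maximal.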
TRPC6 act: activators of mouse TRPC6 channel. Q61143. HEK293-TRPC6 membrane potential dye fluorescence; active compounds read high. B-score at 10 µM. hit rate 0.13% among 310,000. AID 2550;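 active = B-score of the integrated fluorescence ratio above library mean plus 3 SD, and starting fluorescence ratio within library mean plus 5 SD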;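 also: higher score means more depolarization so channel activation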
TRPC4 potent: allosteric potentiators of mouse TRPC4 channel | Q9QUQ5 | HEK293 TRPC4beta/mu-opioid, DAMGO EC20, Fluo-4 Ca2+ flux; active compounds read high | B-score at 10 µM | hit rate 0.42% among 310,000;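 active = B-score of calcium response area above 5 SD of library B-scores, with initial fluorescence ratio within 5 SD of library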;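 also: B-score of integrated fluorescence ratio over time as area under calcium response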
Active calls of the source: *.

`CCCc1nn2c(=O)cc(CSCC(=O)Nc3cccc(OC)c3)nc2s1` gave TRPC6 inhibitor inactive, TRPC4 act inactive, TRPC4 block inactive, TRPC6 act inactive and TRPC4 potent inactive.
For CC(C)(C)OC(=O)N1CCC(c2c(C(=O)N3CCN(C(=O)c4ccco4)CC3)cnn2-c2ccc(F)cc2)CC1 the results were TRPC6 inhibitor inactive, TRPC4 act inactive, TRPC4 block inactive, TRPC6 act inactive and TRPC4 potent inactive.
`O=C(CN1CCCCC1)N=Nc1c(O)[nH]c2ccccc12` gave TRPC6 inhibitor inactive, TRPC4 act inactive, TRPC4 block -8*, TRPC6 act inactive and TRPC4 potent inactive.
c1ccc(-c2ccccc2OCCOCCN2CCCCC2)cc1 was read as TRPC6 inhibitor inactive, TRPC4 act inactive, TRPC4 block -5*, TRPC6 act inactive and TRPC4 potent inactive.
Screening O=C1CN(C(=S)NC(=O)c2ccccc2[N+](=O)[O-])CCN1 returned TRPC6 inhibitor inactive, TRPC4 act inactive, TRPC4 block inactive, TRPC6 act inactive and TRPC4 potent inactive.
COC(=O)[C@H](Cc1ccccc1)NC(=O)c1ccc2ccccc2n1 was read as TRPC6 inhibitor inactive, TRPC4 act inactive, TRPC4 block inactive, TRPC6 act inactive and TRPC4 potent 16*.
Screening CCN1C(=O)/C(=C/C=C2/Sc3ccc4ccccc4c3N2CCO)SC1=S returned TRPC6 inhibitor inactive, TRPC4 act inactive, TRPC4 block inactive, TRPC6 act inactive and TRPC4 potent inactive.
For O=C(CN1CCN(c2ccc([N+](=O)[O-])cc2)CC1)c1ccccc1 the results were TRPC6 inhibitor inactive, TRPC4 act inactive, TRPC4 block inactive, TRPC6 act inactive and TRPC4 potent 11*.
Screening O=C(CNC(=O)c1ccc2c(c1)S(=O)(=O)N=C1CCCCCN12)Nc1ccc(F)c(F)c1 returned TRPC6 inhibitor inactive, TRPC4 act inactive, TRPC4 block inactive, TRPC6 act inactive and TRPC4 potent inactive.
`COCc1c(C#N)c(NCCc2ccccc2)nc(C)c1[N+](=O)[O-]` gave TRPC6 inhibitor inactive, TRPC4 act inactive, TRPC4 block inactive, TRPC6 act inactive and TRPC4 potent inactive.
Screening Cc1cc(OCCCN2CCCC2)ccc1Cl returned TRPC6 inhibitor inactive, TRPC4 act inactive, TRPC4 block inactive, TRPC6 act inactive and TRPC4 potent 12*.
Screening c1ccc(CCN=C2CCCc3c2[nH]c2ccccc32)cc1 returned TRPC6 inhibitor inactive, TRPC4 act 155*, TRPC4 block inactive, TRPC6 act inactive and TRPC4 potent inactive.
COc1ccc(S(=O)(=O)Nc2ccccc2OC)cc1NC(=O)c1cc2ccccc2oc1=O was read as TRPC6 inhibitor inactive, TRPC4 act inactive, TRPC4 block inactive, TRPC6 act inactive and TRPC4 potent inactive.
For O=C(Nc1ccc(F)cc1)N1CCN(c2nc3ccccc3s2)CC1 the results were TRPC6 inhibitor inactive, TRPC4 act inactive, TRPC4 block inactive, TRPC6 act inactive and TRPC4 potent inactive.
`CCn1c(SCC(=O)NCc2ccccc2)nnc1C(CO)NC(=O)c1ccccc1` (configuration not stated) gave TRPC6 inhibitor inactive, TRPC4 act inactive, TRPC4 block inactive, TRPC6 act inactive and TRPC4 potent inactive.
COc1ccc(C(=O)OC(C)C(=O)NC2CCCCC2C)cc1S(=O)(=O)N1CCOCC1 (configuration not stated) was read as TRPC6 inhibitor inactive, TRPC4 act inactive, TRPC4 block inactive, TRPC6 act inactive and TRPC4 potent inactive.
C/C(Cc1ccccc1)=N\NC(=O)CNC(=O)COc1cccc(C)c1 was read as TRPC6 inhibitor inactive, TRPC4 act 80*, TRPC4 block inactive, TRPC6 act inactive and TRPC4 potent inactive.
`COC(=O)c1ccc(OCC(O)CN2CCc3cc(OC)c(OC)cc3C2c2ccccc2)cc1` (configuration not stated) gave TRPC6 inhibitor inactive, TRPC4 act inactive, TRPC4 block inactive, TRPC6 act inactive and TRPC4 potent 11*.
CCN(Cc1ccccc1)S(=O)(=O)c1ccc(C(=O)N(CCCN(C)C)c2nc3ccc(F)cc3s2)cc1 was read as TRPC6 inhibitor inactive, TRPC4 act 63*, TRPC4 block inactive, TRPC6 act inactive and TRPC4 potent inactive.
Screening CCN1CCN(c2c(Cl)cccc2NC(=O)c2cccs2)CC1 returned TRPC6 inhibitor inactive, TRPC4 act inactive, TRPC4 block inactive, TRPC6 act inactive and TRPC4 potent 39*.
For COc1ccc(CN2CCN(C(=O)C3CCC(CNS(=O)(=O)c4ccc(C)cc4)CC3)CC2)c(OC)c1OC (configuration not stated) the results were TRPC6 inhibitor inactive, TRPC4 act inactive, TRPC4 block inactive, TRPC6 act inactive and TRPC4 potent inactive.
For O=C(NC1CCCC1)c1sc(=S)n2c1[nH]c(=O)c1ccccc12 the results were TRPC6 inhibitor inactive, TRPC4 act 83*, TRPC4 block inactive, TRPC6 act inactive and TRPC4 potent inactive.
For CCCCCc1ccc(OCCC[n+]2ccccc2)c(CCCCC)c1 the results were TRPC6 inhibitor inactive, TRPC4 act inactive, TRPC4 block inactive, TRPC6 act inactive and TRPC4 potent inactive.
`Cc1cccc(NC(=O)CSc2nnc(-c3cc(C)n(-c4ccccc4)c3C)o2)c1C` gave TRPC6 inhibitor inactive, TRPC4 act inactive, TRPC4 block -7*, TRPC6 act inactive and TRPC4 potent inactive.
`CC(C)(C)c1cc(C(=O)NCc2cc(F)cc3c2OCOC3)n(Cc2ccccc2)n1` gave TRPC6 inhibitor inactive, TRPC4 act inactive, TRPC4 block inactive, TRPC6 act inactive and TRPC4 potent 13*.
Cc1nc(/C=C/c2ccccc2)[nH]c(=O)c1-c1ccccc1 was read as TRPC6 inhibitor inactive, TRPC4 act inactive, TRPC4 block inactive, TRPC6 act inactive and TRPC4 potent inactive.
Screening CC(CCc1ccccc1)NC(=O)N1CCOCC1 (configuration not stated) returned TRPC6 inhibitor inactive, TRPC4 act inactive, TRPC4 block inactive, TRPC6 act inactive and TRPC4 potent inactive.
Screening CCOC(=O)N1CCC(N2Cc3cccc(C(=O)NCc4ccccc4OC)c3C2=O)CC1 returned TRPC6 inhibitor -7.3*, TRPC4 act inactive, TRPC4 block inactive, TRPC6 act inactive and TRPC4 potent inactive.
For CC(=O)N1CCN(c2ccccc2NC(=O)c2ccc3ccccc3c2)CC1 the results were TRPC6 inhibitor inactive, TRPC4 act inactive, TRPC4 block -5*, TRPC6 act inactive and TRPC4 potent inactive.
Screening Cn1ccsc1=NC(=O)c1ccc(OC(F)(F)F)cc1 returned TRPC6 inhibitor inactive, TRPC4 act inactive, TRPC4 block inactive, TRPC6 act inactive and TRPC4 potent inactive.
CCOC(=O)Cn1c(=O)cc(C)c2cccc(C)c21 was read as TRPC6 inhibitor inactive, TRPC4 act inactive, TRPC4 block inactive, TRPC6 act inactive and TRPC4 potent inactive.

From PubChem BioAssay
